ChEMBL document CHEMBL3860049, “Virtual Screening and X-ray Crystallography Identify Non-Substrate Analog Inhibitors of Flavin-Dependent Thymidylate Synthase” (J Med Chem, 2016)

Test system: Mycobacterium tuberculosis
Assay: Inhibition of Mycobacterium tuberculosis ThyX at 100 uM preincubated with enzyme followed by [5-3H]dUMP substrate addition measured after 30 mins in presence of 5,10-methylenetetrahydrofolate,NADPH and FAD by liquid scintillation counting
In short: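 Recombinant Mtb ThyX (purified per an earlier protocol) tested at 100 µM per compound. Tritium release assay: formation of tritiated water from loss of 3H at the 5-carbon of the dUMP pyrimidine ring, with dUMP as competing substrate. Read-out is percent inhibition. 5-FdUMP served as reference compound.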

Compared with `O=c1[nH]nc(-c2ccccc2)c2nc[nH]c12`, `O=c1[nH]nc(Cl)c2nc[nH]c12` is higher in inhibition: 15% for the first, 29% for the second.

Compared with `C[C@@H](Sc1n[nH]c(=O)[nH]c1=O)C(=O)O`, `CC[C@H](Sc1n[nH]c(=O)[nH]c1=O)C(=O)O` is lower in inhibition: 6.1% for the first, 5.7% for the second.

First: COc1ccc2[nH]c3c(O)nncc3c2c1
Second: O=c1[nH][nH]c(=O)c2nc3ccccc3nc12
The inhibition of the first is lower: 7% for the first, 10% for the second.

Compared with `O=c1[nH][nH]c(=O)c2nccnc12`, `O=c1[nH][nH]c(=O)c2[nH]cnc12` is higher in inhibition: 5.3% for the first, 7.1% for the second.

Going from `CSc1n[nH]c(=O)c2[nH]cnc12` to `Cc1nnc(Cl)c2ncn(C)c12`, the inhibition rises from 10% to 14%.

First: CCCC(=O)C1C(=O)NC(=O)NC1=O
Second: O=c1[nH]c(=O)n([C@H]2C[C@H](O)[C@@H](COP(=O)(O)O)O2)cc1F
The inhibition of the first is lower: 11% for the first, 97.3% for the second.
